Data reported in ChEMBL document CHEMBL1817559, “Synthesis and biological evaluation of HQCAs with aryl or benzyl substituents on N-1 position as potential HIV-1 integrase inhibitors” (Bioorg Med Chem, 2011).

Legend:
[1] = system: Human immunodeficiency virus 1; experiment: Antiviral activity against wild type HIV1 LAI-3B infected in human C8166 cells assessed as inhibition of virus-induced cytopathic effect by MTT assay; type: functional, organism-based; conditions: Human immunodeficiency virus 1, LAI-3B
Procedure, shortened: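 C8166 cells infected with wild-type HIV-1 LAI (strain IIIB); EC50 = concentration protecting cells from viral cytopathogenicity by 50%, read by MTT; means of at least two separate experiments.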

[2] = Cytotoxicity against human C8166 cells by MTT assay; type: cell-based
Procedure, shortened: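 Normal uninfected C8166 cells; MTT viability readout; CC50 = concentration reducing viability by 50%; means of at least two separate experiments.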

[3] = Selectivity index, ratio of CC50 for human C8166 cells to EC50 for wild type HIV1 LAI-3B; type: toxicity, cell-based; conditions: read-out: Ratio CC50/EC50
Procedure, shortened: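 Ratio CC50/EC50, where CC50 is from MTT viability of uninfected C8166 cells and EC50 is 50% protection of wild-type HIV-1 IIIB-infected C8166 cells from cytopathogenicity (MTT); inputs are means of at least two experiments.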

[4] = system: Human immunodeficiency virus 1; experiment: Antiviral activity against HIV1 A17 harboring reverse transcriptase Y181C mutant infected in human C8166 cells assessed as inhibition of virus-induced cytopathic effect by MTT assay; type: functional, organism-based; conditions: Human immunodeficiency virus 1, A17, C8166
Procedure, shortened: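 C8166 cells infected with mutant HIV-1 strain A17; protection from viral cytopathogenicity read by MTT. EC50 is the compound concentration that protects cells from viral cytopathic effect by 50%. Values are means of at least two separate experiments.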

Which results are given for `O=C(O)c1cn(-c2ccccc2)c2ccc(Cc3cccc(Cl)c3F)c(O)c2c1=O`?
EC50 [1]: 308 µM; CC50 [2]: 388 µM; selectivity ratio [3]: 1.26

Which results are given for `Cc1cccc(-n2cc(C(=O)O)c(=O)c3c(O)c(Cc4cccc(Cl)c4F)ccc32)c1`?
EC50 [1]: 20.5 µM; EC50 [4]: 43.7 µM; CC50 [2]: 71.5 µM; selectivity ratio [3]: 3.49

Which results are given for `Cc1ccc(-n2cc(C(=O)O)c(=O)c3c(O)c(Cc4cccc(Cl)c4F)ccc32)cc1`?
EC50 [1]: 3.58 µM; EC50 [4]: 67.9 µM; CC50 [2]: 194 µM; selectivity ratio [3]: 54.2

Which EC50 [1] does the source give for `Cc1ccc(-n2cc(C(=O)O)c(=O)c3c(O)c(Cc4cccc(Cl)c4F)ccc32)cc1C` here?
Its EC50 is 24.9 µM.

What about the EC50 [4] of the same compound?
The EC50 was 32.8 µM.

What about the CC50 [2] of the same compound?
Its CC50 is 316 µM.

What about the selectivity ratio [3] of the same compound?
The selectivity ratio was 12.7.

With `O=C(O)c1cn(-c2ccc(Br)cc2)c2ccc(Cc3cccc(Cl)c3F)c(O)c2c1=O` as the compound, how does the EC50 [1] read?
The EC50 was 7.12 µM.

And the EC50 [4]?
The EC50 was 33.2 µM.

What about the CC50 [2] of the same compound?
The CC50 was 85 µM.

What about the selectivity ratio [3] of the same compound?
Its selectivity ratio is 11.9.

Which results are given for `O=C(O)c1cn(Cc2ccccc2)c2ccc(Cc3ccccc3F)c(O)c2c1=O`?
EC50 [1]: 20.9 µM; EC50 [4]: 51.2 µM; CC50 [2]: 156 µM; selectivity ratio [3]: 7.49

Which EC50 [1] does the source give for `O=C(O)c1cn(Cc2ccccc2)c2ccc(Cc3cccc(Cl)c3F)c(O)c2c1=O` here?
The EC50 was 3.17 µM.

And the EC50 [4]?
Its EC50 is 17.9 µM.

And the CC50 [2]?
Its CC50 is 20.3 µM.

What about the selectivity ratio [3] of the same compound?
Its selectivity ratio is 6.42.

What does the source list for `Cc1ccc(Cn2cc(C(=O)O)c(=O)c3c(O)c(Cc4cccc(Cl)c4F)ccc32)cc1`?
EC50 [1]: 5.55 µM; EC50 [4]: 29.2 µM; CC50 [2]: 256 µM; selectivity ratio [3]: 46

What does the source list for `O=C(O)c1cn(Cc2ccccc2F)c2ccc(Cc3ccccc3F)c(O)c2c1=O`?
EC50 [1]: 6.46 µM; EC50 [4]: 27.2 µM; CC50 [2]: 67.1 µM; selectivity ratio [3]: 10.4

With `O=C(O)c1cn(Cc2ccccc2F)c2ccc(Cc3cccc(Cl)c3F)c(O)c2c1=O` as the compound, how does the EC50 [1] read?
Its EC50 is 3.27 µM.

And the EC50 [4]?
The EC50 was 24.2 µM.

What about the CC50 [2] of the same compound?
The CC50 was 44.9 µM.

What about the selectivity ratio [3] of the same compound?
Its selectivity ratio is 13.7.

With `O=C(O)c1cn(Cc2cccc(F)c2)c2ccc(Cc3cccc(Cl)c3F)c(O)c2c1=O` as the compound, how does the EC50 [1] read?
The EC50 was 4.93 µM.

And the EC50 [4]?
Its EC50 is 19.1 µM.

What about the CC50 [2] of the same compound?
The CC50 was 69 µM.

What about the selectivity ratio [3] of the same compound?
The selectivity ratio was 14.

With `O=C(O)c1cn(Cc2ccc(F)cc2)c2ccc(Cc3cccc(Cl)c3F)c(O)c2c1=O` as the compound, how does the EC50 [1] read?
Its EC50 is 9.34 µM.

And the EC50 [4]?
The EC50 was 22.5 µM.

What about the CC50 [2] of the same compound?
Its CC50 is 65.8 µM.

And the selectivity ratio [3]?
The selectivity ratio was 7.04.

Which EC50 [1] does the source give for `O=C(O)c1cn(Cc2ccc(F)c(F)c2)c2ccc(Cc3cccc(Cl)c3F)c(O)c2c1=O` here?
Its EC50 is 5.74 µM.

And the EC50 [4]?
The EC50 was 24.2 µM.

And the CC50 [2]?
Its CC50 is 71.4 µM.

And the selectivity ratio [3]?
The selectivity ratio was 12.4.

For `CC(C)[C@@H](CO)n1cc(C(=O)O)c(=O)c2c(O)c(Cc3cccc(Cl)c3F)ccc21`, which EC50 [4] is on record?
Its EC50 is 0.085 µM.

With `COc1cc2c(cc1Cc1cccc(Cl)c1F)c(=O)c(C(=O)O)cn2[C@H](CO)C(C)C` [ELVITEGRAVIR] as the compound, how does the EC50 [4] read?
The EC50 was 0.001 µM.
